Where two headings read alike, the source gives them in different places.
Tests used:
ACE2 [1] = biological target: T1, ACE2 (Homo sapiens, UniProt Q9BYF1); conditions: cell chromatography; cited from earlier work
[2] = biological target: angiotensin-converting enzyme 2 (ACE2) (Homo sapiens, UniProt Q9BYF1); assay: Frontal analysis on the ACE2 affinity capillary column; format: binding; conditions: 5 μM; 25 μm i.d., 40 mm; 30 nL/min; 25 °C
[3] = biological target: SARS-CoV-2-Main protease (Main pro) (Severe acute respiratory syndrome coronavirus 2, UniProt P0DTD1); assay: Normalized breakthrough curves on the Main pro affinity capillary column; format: binding
Summary of the method: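 Recombinant biotinylated Main pro was loaded at 10 μM and 30 nL/min onto a neutravidin poly(GMA-co-EDMA) monolith capillary, immobilising about 1.60 pmol (n = 6). Free test compound and its PEG-dispersed oxidised MWCNT nanovector (5 μM) were flushed in 50 mM PBS pH 7.4. Reference columns were neutravidin-only and ACE2. UV was read at 238 nm. Breakthrough was normalised as outlet/inlet absorbance versus tp/t0, with t0 from DMSO.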

ACE2 [4] = biological target: T1, ACE2; assay: Competition experiment with SARS-CoV-2 RBD on the ACE2 affinity column; format: binding; conditions: from competition with SARS-CoV-2 RBD
[5] = Breakthrough on neutravidin control column; format: binding; conditions: 5 μM; 25 μm i.d.; 30 nL/min; 25 °C; no ACE2 or Main pro
Summary of the method: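 Frontal analysis: free test compound or its PEG-dispersed oxidized multiwall carbon nanotube nanovector, each at 5 μM in 50 mM PBS pH 7.4, flushed successively through a neutravidin poly(GMA-co-EDMA) monolith capillary (40 mm, 25 μm i.d.) with no grafted receptor. Run at 30 nL min−1 and 25 °C with UV detection at 238 nm. Saturation plateau time tp is normalized to DMSO-derived dead time t0.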

ACE2 [6] = biological target: T1, ACE2; conditions: surface plasmon resonance; cited from earlier work

T1 sequence (Q9BYF1 18-805): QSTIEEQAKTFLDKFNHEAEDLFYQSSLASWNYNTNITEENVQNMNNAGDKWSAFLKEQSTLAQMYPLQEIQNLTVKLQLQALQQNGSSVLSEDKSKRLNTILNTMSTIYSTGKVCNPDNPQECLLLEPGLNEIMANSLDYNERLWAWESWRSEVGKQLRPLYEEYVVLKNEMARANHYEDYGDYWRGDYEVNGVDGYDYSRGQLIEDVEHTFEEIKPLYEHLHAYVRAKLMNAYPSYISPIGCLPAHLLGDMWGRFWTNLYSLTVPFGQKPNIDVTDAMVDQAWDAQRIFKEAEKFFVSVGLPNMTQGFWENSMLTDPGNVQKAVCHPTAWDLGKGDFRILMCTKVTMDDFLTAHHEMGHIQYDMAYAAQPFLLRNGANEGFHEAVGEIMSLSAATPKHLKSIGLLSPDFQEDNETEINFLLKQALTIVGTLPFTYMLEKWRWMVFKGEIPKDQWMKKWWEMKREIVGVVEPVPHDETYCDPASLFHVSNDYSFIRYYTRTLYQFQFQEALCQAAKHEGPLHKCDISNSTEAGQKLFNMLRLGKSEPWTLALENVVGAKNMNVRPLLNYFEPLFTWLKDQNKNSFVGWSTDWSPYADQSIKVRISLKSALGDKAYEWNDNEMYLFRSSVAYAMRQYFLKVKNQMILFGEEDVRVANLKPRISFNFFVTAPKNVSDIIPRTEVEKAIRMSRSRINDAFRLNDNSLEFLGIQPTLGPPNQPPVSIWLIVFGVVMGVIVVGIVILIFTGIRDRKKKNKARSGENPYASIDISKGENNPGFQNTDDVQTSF
Chain of angiotensin-converting enzyme 2 (ACE2) (Q9BYF1 18-805): as above

Row | Compound | Kd (ACE2 [1]) [nM] | normalized breakthrough time on the ACE2 column [2] | Kd [3] [µM] | normalized breakthrough time on the Main pro column ([3]; 5 μM, 25 μm i.d., 40 mm, 30 nL/min, 25 °C) | binding site on ACE2 (ACE2 [4]) | normalized breakthrough time t/t0 on neutravidin control column [5] | Kd (ACE2 [6]) [µM]
1 | CCN(CC)CCCC(C)Nc1ccnc2cc(Cl)ccc12 (stereo not shown) [Chloroquine, chloroquine] | 1300 |  |  |  |  |  | 
2 | C[C@@H]1C[C@H]2[C@@H]3CCC4=CC(=O)C=C[C@]4(C)[C@@]3(F)[C@@H](O)C[C@]2(C)[C@@]1(O)C(=O)CO [Dexamethasone] |  | above 1 | > 5 | above 1 | bound on the orthosteric site of ACE2 with specific interaction | ~1 | 9

From PMC9275543 (Chromatographia, 2022)
